Key:
[1] = biological target: T1, Glucocorticoid receptor (Homo sapiens, UniProt P04150); assay: Binding affinity to human recombinant glucocorticoid receptor expressed in baculovirus infected Sf9 cells
T1 sequence (P04150 whole entry): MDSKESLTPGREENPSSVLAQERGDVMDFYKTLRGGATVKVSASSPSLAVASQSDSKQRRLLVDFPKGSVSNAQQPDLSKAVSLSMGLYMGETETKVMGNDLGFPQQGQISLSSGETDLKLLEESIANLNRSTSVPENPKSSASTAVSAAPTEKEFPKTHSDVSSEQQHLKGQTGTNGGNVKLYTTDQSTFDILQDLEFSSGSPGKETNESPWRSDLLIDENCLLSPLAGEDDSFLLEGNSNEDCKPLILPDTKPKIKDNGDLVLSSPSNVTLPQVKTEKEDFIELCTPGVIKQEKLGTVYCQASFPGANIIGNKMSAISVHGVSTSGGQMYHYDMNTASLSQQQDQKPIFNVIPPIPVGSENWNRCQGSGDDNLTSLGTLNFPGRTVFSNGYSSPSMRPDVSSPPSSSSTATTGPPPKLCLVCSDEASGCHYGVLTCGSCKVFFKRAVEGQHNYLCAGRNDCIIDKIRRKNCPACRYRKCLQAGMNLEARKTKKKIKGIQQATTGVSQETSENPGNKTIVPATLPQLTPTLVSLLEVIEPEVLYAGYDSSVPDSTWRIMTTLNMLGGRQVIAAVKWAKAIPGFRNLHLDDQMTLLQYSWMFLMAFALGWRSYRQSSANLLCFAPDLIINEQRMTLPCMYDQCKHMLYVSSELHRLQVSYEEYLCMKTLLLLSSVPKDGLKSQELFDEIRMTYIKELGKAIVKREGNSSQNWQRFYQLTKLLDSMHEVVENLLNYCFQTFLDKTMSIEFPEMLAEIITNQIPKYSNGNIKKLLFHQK

[2] = biological target: T2, Progesterone receptor (Homo sapiens, UniProt P06401); assay: Binding affinity to human recombinant progesterone receptor expressed in baculovirus infected Sf9 cells
T2 sequence (P06401 whole entry): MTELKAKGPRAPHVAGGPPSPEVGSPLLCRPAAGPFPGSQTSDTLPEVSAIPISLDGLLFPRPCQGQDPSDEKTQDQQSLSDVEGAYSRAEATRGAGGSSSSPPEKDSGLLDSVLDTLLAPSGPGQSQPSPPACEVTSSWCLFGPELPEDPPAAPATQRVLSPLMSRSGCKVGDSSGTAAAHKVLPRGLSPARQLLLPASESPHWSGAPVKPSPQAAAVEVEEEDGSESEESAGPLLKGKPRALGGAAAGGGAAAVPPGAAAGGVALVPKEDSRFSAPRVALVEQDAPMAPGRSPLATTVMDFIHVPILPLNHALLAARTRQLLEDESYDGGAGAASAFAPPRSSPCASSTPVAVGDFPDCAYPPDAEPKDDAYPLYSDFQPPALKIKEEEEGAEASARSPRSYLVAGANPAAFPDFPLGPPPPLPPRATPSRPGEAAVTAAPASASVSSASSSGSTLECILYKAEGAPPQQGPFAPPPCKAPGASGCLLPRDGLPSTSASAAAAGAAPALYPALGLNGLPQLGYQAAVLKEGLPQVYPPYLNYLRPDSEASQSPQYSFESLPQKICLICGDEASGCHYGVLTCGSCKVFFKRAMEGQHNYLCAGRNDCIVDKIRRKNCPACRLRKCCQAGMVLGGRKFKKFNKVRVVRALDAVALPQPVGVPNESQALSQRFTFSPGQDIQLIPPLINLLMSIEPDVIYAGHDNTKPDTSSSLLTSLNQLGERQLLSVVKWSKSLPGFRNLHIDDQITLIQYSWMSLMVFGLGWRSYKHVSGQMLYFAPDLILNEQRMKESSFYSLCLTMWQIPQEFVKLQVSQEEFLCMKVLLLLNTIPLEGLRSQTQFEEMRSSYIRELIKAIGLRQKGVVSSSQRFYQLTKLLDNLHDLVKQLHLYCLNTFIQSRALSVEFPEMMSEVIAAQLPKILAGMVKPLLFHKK
Outline: (§1)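 Extracts of Sf9 cells infected with recombinant baculovirus encoding the human receptor served as receptor source for competitive binding. Run in duplicate; pIC50 derived, value error stated as 0.2.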

[3] = biological target: T3, Mineralocorticoid receptor (Homo sapiens, UniProt P08235); assay: Binding affinity to human recombinant mineralocorticoid receptor expressed in baculovirus infected Sf9 cells; outline: as §1
T3 sequence (P08235 whole entry): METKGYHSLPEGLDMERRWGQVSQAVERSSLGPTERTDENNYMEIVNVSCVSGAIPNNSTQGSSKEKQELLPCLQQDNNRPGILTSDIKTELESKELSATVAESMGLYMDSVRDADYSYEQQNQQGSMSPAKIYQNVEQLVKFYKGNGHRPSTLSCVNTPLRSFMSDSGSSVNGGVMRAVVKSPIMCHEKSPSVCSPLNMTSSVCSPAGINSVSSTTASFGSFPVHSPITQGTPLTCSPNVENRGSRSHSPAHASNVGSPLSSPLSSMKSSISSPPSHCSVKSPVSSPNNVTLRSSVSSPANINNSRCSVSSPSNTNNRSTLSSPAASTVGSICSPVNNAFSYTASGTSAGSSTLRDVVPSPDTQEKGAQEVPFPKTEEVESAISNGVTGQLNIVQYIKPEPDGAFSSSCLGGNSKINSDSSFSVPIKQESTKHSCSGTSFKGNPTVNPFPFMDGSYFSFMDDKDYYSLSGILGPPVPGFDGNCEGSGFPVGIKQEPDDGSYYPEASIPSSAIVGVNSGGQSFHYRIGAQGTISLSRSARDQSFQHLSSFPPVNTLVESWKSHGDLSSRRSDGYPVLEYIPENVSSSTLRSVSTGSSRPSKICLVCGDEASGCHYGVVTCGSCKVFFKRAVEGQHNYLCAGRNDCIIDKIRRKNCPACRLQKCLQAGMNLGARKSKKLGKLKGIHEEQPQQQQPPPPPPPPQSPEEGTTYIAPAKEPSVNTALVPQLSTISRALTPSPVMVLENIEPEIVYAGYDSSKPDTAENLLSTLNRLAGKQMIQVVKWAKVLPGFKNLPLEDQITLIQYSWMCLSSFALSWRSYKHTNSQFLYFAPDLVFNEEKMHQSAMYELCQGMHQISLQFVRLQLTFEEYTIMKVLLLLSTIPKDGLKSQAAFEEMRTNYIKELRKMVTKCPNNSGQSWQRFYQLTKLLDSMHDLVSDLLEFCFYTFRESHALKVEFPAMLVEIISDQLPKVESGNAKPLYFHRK

[4] = biological target: T4, Androgen receptor (Homo sapiens, UniProt P10275); assay: Binding affinity to human recombinant androgen receptor expressed in baculovirus infected Sf9 cells
T4 sequence (P10275 whole entry): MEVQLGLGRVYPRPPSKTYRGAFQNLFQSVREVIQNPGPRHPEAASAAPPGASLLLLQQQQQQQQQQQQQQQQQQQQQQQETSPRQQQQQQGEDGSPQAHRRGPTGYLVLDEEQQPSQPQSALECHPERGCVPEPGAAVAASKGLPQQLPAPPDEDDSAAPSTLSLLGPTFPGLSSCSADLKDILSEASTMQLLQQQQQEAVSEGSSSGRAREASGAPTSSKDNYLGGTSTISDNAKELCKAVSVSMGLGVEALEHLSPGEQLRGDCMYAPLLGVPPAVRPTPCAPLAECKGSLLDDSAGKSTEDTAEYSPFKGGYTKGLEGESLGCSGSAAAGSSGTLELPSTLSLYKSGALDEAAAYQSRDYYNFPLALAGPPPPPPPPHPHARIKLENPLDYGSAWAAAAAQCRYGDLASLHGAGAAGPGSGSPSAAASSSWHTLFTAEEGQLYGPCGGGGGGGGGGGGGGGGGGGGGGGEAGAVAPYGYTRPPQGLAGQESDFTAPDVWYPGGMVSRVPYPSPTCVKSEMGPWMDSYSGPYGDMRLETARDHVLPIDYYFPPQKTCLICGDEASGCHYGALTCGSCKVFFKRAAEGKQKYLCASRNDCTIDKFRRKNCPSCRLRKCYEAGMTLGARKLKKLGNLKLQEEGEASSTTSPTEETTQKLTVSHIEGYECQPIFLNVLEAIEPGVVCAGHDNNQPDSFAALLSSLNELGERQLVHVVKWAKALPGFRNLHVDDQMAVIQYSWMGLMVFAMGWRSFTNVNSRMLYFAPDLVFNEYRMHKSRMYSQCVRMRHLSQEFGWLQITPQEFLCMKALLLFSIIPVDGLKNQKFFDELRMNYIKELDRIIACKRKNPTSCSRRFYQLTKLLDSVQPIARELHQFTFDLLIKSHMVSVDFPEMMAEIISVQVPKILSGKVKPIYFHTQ

[5] = biological target: T1, Glucocorticoid receptor; assay: Transrepression activity at glucocorticoid receptor-mediated antiinflammatory activity in human THP1 cells assessed as inhibition of LPS-induced IL-8 production; format: cell-based, THP-1
[6] = biological target: T1, Glucocorticoid receptor; assay: Transrepression activity at glucocorticoid receptor-mediated antiinflammatory activity in human HeLa cells assessed as inhibition of TPA-induced collagenase promoter activity by luciferase reporter gene assay; format: cell-based
[7] = biological target: T1, Glucocorticoid receptor; assay: Transactivation activity at glucocorticoid receptor in human HeLa cells assessed as induction of MMTV promoter activity by luciferase reporter gene assay; format: cell-based

Row | Compound | IC50 [1] [nM] | IC50 [2] [nM] | IC50 [3] [nM] | IC50 [4] [nM] | IC50 [5] [nM] | IC50 [6] [nM] | EC50 [7] [nM]
1 | Cc1noc(=O)c2ccc(NC(=O)C(O)(CC(C)(C)c3cccc4c3OCC4)C(F)(F)F)cc12 (stereo not drawn) |  |  | 79.4 | 631 |  |  | 
2 | Cc1ccc2c(NCC(O)(CC(C)(C)c3cc(F)ccc3O)C(F)(F)F)cccc2n1 (stereo not drawn) | 6.31 | > 1000 | > 1000 | > 1000 | 5.01 | 3.16 | 12.6
3 | CC(C)(CC(O)(CNc1cccc2ncccc12)C(F)(F)F)c1cc(F)ccc1O (stereo not drawn) | 1 | > 1000 | > 1000 | > 1000 | 20 | 6.31 | 79.4
4 | COc1ccc(F)cc1C(C)(C)CC(O)(CNc1cccc2nc(C)ccc12)C(F)(F)F (stereo not drawn) | 0.631 | > 1000 | > 1000 | > 1000 | 25.1 | 2 | 25.1
5 | C[C@@H]1C[C@H]2[C@@H]3CCC4=CC(=O)C=C[C@]4(C)[C@@]3(F)[C@@H](O)C[C@]2(C)[C@@]1(O)C(=O)CO [DEXAMETHASONE] |  | > 1000 |  |  |  |  | 
6 | CC(C)(CC(O)(CNc1cccc2ccccc12)C(F)(F)F)c1cc(F)ccc1O (stereo not drawn) | 15.8 | > 1000 | > 1000 | > 1000 | > 1000 |  | 

The next lines start with the values.

Row | IC50 [1] [nM] | IC50 [2] [nM] | IC50 [3] [nM] | IC50 [4] [nM] | IC50 [5] [nM] | IC50 [6] [nM] | EC50 [7] [nM] | Compound
7 | 3.16 | 7.94 | 1.26 | 158 | 50.1 | 10 | 25.1 | Cc1noc(=O)c2ccc(NC(=O)C(O)(CC(C)(C)c3cc(F)ccc3O)C(F)(F)F)cc12 (stereo not drawn)
8 | 20 | 1000 | > 1000 | > 1000 | 25.1 |  |  | COc1ccc(F)cc1C(C)(C)CC(O)(CNc1cccc2ncccc12)C(F)(F)F (stereo not drawn)
9 | 10 | 15.8 | > 1000 | > 1000 |  |  |  | COc1ccc(F)cc1C(C)(C)CC(O)(CNc1ccc2c(=O)onc(C)c2c1)C(F)(F)F (stereo not drawn)
10 | 1 | 12.6 | 7.94 | 501 |  |  |  | COc1ccc(F)cc1C(C)(C)CC(O)(C(=O)Nc1ccc2c(=O)onc(C)c2c1)C(F)(F)F (stereo not drawn)
11 | > 1000 | > 1000 | > 1000 | > 1000 |  |  |  | COc1ccc(F)cc1C(C)(C)CC(O)(CNc1cccc2ccccc12)C(F)(F)F (stereo not drawn)

Source: ChEMBL document CHEMBL1255506, “Discovery of quinolines as selective glucocorticoid receptor agonists” (Bioorg Med Chem Lett, 2010)
